PHOSPHO1 block: blocks human PHOSPHO1 phosphatase activity. Q8TCT1. AID 1565. recombinant PHOSPHO1, absorbance phosphatase assay. 290,000 compounds, 1.1% hits. inhibition, % at 13.3 µM; in the data active means inhibition above about 60%
RGS4 act: RGS4 potentiation or activation; 310,000 compounds, 0.92% hits; B-score at 10 µM; HEK293 M3R/inducible RGS4, carbachol calcium flux Fluo4; stronger effect = lower value;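 active means B-score of the integrated calcium signal more than 4 SD below the library mean, with starting fluorescence not abnormally high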;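 further: negative B-score means reduced calcium response which marks RGS4 activation or potentiation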
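Material: M3R-expressing HEK293 line, RGS4 induced by doxycycline | Schedule: Overnight RGS4 induction, 30 min dye load 37 °C, 20 min compound RT | Measured by: Fluo4 fluorescence kinetic imaging of calcium | Read-out: Integrated calcium ratio converted to B score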
RGS4 block: human RGS4 inhibition | B-score at 10 µM | P49798 | 310,000 compounds, 0.45% hits | HEK293 M3R/RGS4 inducible, Fluo-4 calcium flux; stronger effect = higher value; triggered by carbachol at its EC20;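 active means B-score, a plate-corrected calcium signal, over three deviations above library mean, with baseline fluorescence within five deviations of library mean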;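 further: RGS4 expression induced by doxycycline in cells with stable M3 receptor; B-score is computed from the integrated fluorescence ratio over baseline after carbachol; higher B-score means a larger calcium signal and so more RGS4 inhibition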
Target sequence (P49798 whole entry, looked up): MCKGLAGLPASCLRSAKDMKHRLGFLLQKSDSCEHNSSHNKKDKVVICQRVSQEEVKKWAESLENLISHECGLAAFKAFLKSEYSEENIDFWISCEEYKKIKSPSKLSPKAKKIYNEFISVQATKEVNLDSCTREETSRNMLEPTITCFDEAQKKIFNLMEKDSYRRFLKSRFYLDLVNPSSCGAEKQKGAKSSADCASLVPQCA
MrgX1 antag: human MrgX1 receptor antagonism, primary screen; B-score at 10 µM; Q96LB2; 310,000 compounds, 1.3% hits; AID 588676; MRGX1-HEK293 calcium flux, Fluo-4, BAM8-22 antagonism; stronger effect = lower value;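 active means calcium-response B-score plate-corrected more than 3 library SD below zero, starting fluorescence within 5 deviations, no agonist response on first addition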;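 further: peak minus trough fluorescence over baseline after final BAM8-22 challenge near maximal dose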
Target sequence (Q96LB2 whole entry, looked up): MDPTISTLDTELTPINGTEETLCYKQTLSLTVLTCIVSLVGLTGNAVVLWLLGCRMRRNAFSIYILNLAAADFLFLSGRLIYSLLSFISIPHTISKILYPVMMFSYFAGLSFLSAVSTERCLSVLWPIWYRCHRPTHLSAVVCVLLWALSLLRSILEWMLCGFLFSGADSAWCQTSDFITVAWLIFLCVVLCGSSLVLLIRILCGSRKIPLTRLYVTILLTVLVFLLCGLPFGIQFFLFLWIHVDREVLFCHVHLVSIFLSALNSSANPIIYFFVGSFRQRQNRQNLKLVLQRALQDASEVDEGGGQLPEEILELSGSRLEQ
MrgX1 PAM: allosterically activates human MrgX1 receptor signaling; MrgX1-HEK293, Fluo-4 calcium flux, FDSS; stronger effect = higher value; 310,000 compounds, 0.63% hits; Q96LB2; AID 588675; B-score at 10 µM;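 active means plate-corrected calcium response at least 3 library SD above typical, normal starting fluorescence, not activating the receptor alone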;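 further: compound read alongside a low EC10 to EC30 dose of BAM8-22 agonist; peak minus trough fluorescence over baseline measured at the second addition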
MrgX1 ag: human MrgX1 receptor agonism, primary screen; MrgX1-HEK293 cells, Fluo-4 calcium fluorescence, agonist mode; stronger effect = higher value; Q96LB2; 310,000 compounds, 0.44% hits; AID 588627; B-score at 10 µM;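 active means calcium response B-score plate-corrected fluorescence ratio at least 3 library SD, with starting fluorescence B-score inside 5 SD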
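System – MrgX1-expressing HEK293 cells · Incubation – cells plated overnight, dye loaded 0.5 h 37 °C, 0.5 h room temperature · Technique – kinetic Fluo-4 NW fluorescence of intracellular calcium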
An asterisk follows results filed as active. An excerpt weighted towards active compounds, which were near 4.5% of everything screened.

What do the screens show for `Cc1ccc(C)c(OCc2nnc(N)s2)c1`?
PHOSPHO1 block: 72*; RGS4 act: inactive; RGS4 block: inactive; MrgX1 antag: inactive; MrgX1 PAM: inactive; MrgX1 ag: inactive

Results for C[C@]12C=CC(=O)C=C1CC[C@@H]1C2=CC[C@]2(C)[C@@H](C(=O)CN3CCN(c4cc(N5CCCC5)nc(N5CCCC5)n4)CC3)CC[C@@H]12 ?
RGS4 act: inactive; RGS4 block: inactive; MrgX1 antag: inactive; MrgX1 PAM: inactive; MrgX1 ag: 38*

Results for CCN(CC)CCN(C)C(=O)CCc1nnc(-c2ccc(C)s2)o1 ?
PHOSPHO1 block: 60*; RGS4 act: inactive; RGS4 block: inactive; MrgX1 antag: -6.6*; MrgX1 PAM: inactive; MrgX1 ag: inactive

What do the screens show for `CCC(C)/C(C)=N/NC(=O)c1ccc(COc2ccc(Cl)c(C)c2)cc1` (stereo not drawn)?
PHOSPHO1 block: -5; MrgX1 antag: inactive; MrgX1 PAM: 10*; MrgX1 ag: inactive

What do the screens show for `NN(CCO)C(=S)Nc1ccc(Cl)cc1`?
PHOSPHO1 block: -14; RGS4 act: inactive; RGS4 block: inactive; MrgX1 antag: inactive; MrgX1 PAM: inactive; MrgX1 ag: inactive

How did COc1cccc(CC(NC(C)=O)C(=O)NC2CCN(C(=O)c3ccc(Cl)cc3)CC2)c1OC (stereo not drawn) do in these assays?
PHOSPHO1 block: 4; RGS4 act: inactive; RGS4 block: inactive; MrgX1 antag: inactive; MrgX1 PAM: inactive; MrgX1 ag: inactive

What do the screens show for `O=[N+]([O-])c1ccc(OCC(O)CNC2CCCC2)cc1` (stereo not drawn)?
PHOSPHO1 block: 19; RGS4 act: inactive; RGS4 block: inactive; MrgX1 antag: inactive; MrgX1 PAM: inactive; MrgX1 ag: 28*

What do the screens show for `COc1ccc(S(=O)(=O)N2CCOCC2)cc1NC(=O)CSc1n[nH]c(C(C)C)n1`?
PHOSPHO1 block: 63*; RGS4 act: inactive; RGS4 block: inactive; MrgX1 antag: inactive; MrgX1 PAM: inactive; MrgX1 ag: inactive

Results for COC(=O)C1=C(C)NC(=S)NC1c1sccc1C (stereo not drawn) ?
PHOSPHO1 block: -4; RGS4 act: inactive; RGS4 block: inactive; MrgX1 antag: inactive; MrgX1 PAM: inactive; MrgX1 ag: inactive

Results for Nc1cc(-c2ccccc2)nn1Cc1ccccc1 ?
PHOSPHO1 block: -11; RGS4 act: inactive; RGS4 block: inactive; MrgX1 antag: inactive; MrgX1 PAM: inactive; MrgX1 ag: inactive

How did O=C(Cc1ccccc1)c1c[nH]c(C(=O)NCCCN2CCOCC2)c1 do in these assays?
PHOSPHO1 block: 40; RGS4 act: inactive; RGS4 block: inactive; MrgX1 antag: inactive; MrgX1 PAM: inactive; MrgX1 ag: inactive

How did O=C(N/N=C/c1ccc(O)cc1)c1ccc(COc2cc(Cl)ccc2Cl)o1 do in these assays?
PHOSPHO1 block: -4; RGS4 act: inactive; RGS4 block: inactive; MrgX1 antag: -5.2*; MrgX1 PAM: inactive; MrgX1 ag: inactive

Results for CC(NC(=O)c1sc2ccccc2c1Cl)C1CCCO1 (stereo not drawn) ?
PHOSPHO1 block: -27; RGS4 act: inactive; RGS4 block: inactive; MrgX1 antag: inactive; MrgX1 PAM: inactive; MrgX1 ag: inactive

Results for CCOC(=O)c1cc(=O)n2nc(-c3ccc(C)cc3)nc2s1 ?
PHOSPHO1 block: 75*; RGS4 act: inactive; RGS4 block: inactive; MrgX1 antag: inactive; MrgX1 PAM: inactive; MrgX1 ag: inactive

Results for c1csc(-c2nn3c(Cn4cnc5ccccc54)nnc3s2)c1 ?
PHOSPHO1 block: 83*; RGS4 act: inactive; RGS4 block: inactive; MrgX1 antag: inactive; MrgX1 PAM: inactive; MrgX1 ag: inactive

Results for Cn1c(=S)[nH]c2ccccc21 ?
PHOSPHO1 block: 74*; RGS4 act: inactive; RGS4 block: inactive; MrgX1 antag: inactive; MrgX1 PAM: inactive; MrgX1 ag: inactive

How did CCc1ccc(C(=O)CSc2n[nH]c(C)n2)cc1 do in these assays?
PHOSPHO1 block: 102*; RGS4 act: inactive; RGS4 block: inactive; MrgX1 antag: inactive; MrgX1 PAM: inactive; MrgX1 ag: inactive

Results for CC(C)(C)c1ccc(NC(=O)Nc2ccc(OCC(=O)N3CCOCC3)cc2)cc1 ?
PHOSPHO1 block: -1; RGS4 act: inactive; RGS4 block: inactive; MrgX1 antag: inactive; MrgX1 PAM: inactive; MrgX1 ag: inactive

Results for COc1cccc(/C=C2\CCc3ccccc3C2=O)c1 ?
PHOSPHO1 block: 51; RGS4 act: inactive; RGS4 block: inactive; MrgX1 antag: inactive; MrgX1 PAM: inactive; MrgX1 ag: inactive

How did Cc1sc2ncnc(NCC3CCCO3)c2c1C (stereo not drawn) do in these assays?
PHOSPHO1 block: 60*; RGS4 act: inactive; RGS4 block: inactive; MrgX1 antag: inactive; MrgX1 PAM: inactive; MrgX1 ag: inactive

What do the screens show for `Cc1ccc(NC(=O)C(=O)NCCN2CCN(S(C)(=O)=O)CC2)cc1C`?
PHOSPHO1 block: 61*; RGS4 act: inactive; RGS4 block: inactive; MrgX1 antag: inactive; MrgX1 PAM: inactive; MrgX1 ag: inactive

What do the screens show for `CCN(CC)S(=O)(=O)c1ccc(C(=O)NCc2n[nH]c(=S)n2-c2ccc(Cl)c(Cl)c2)cc1`?
PHOSPHO1 block: 1; RGS4 act: inactive; RGS4 block: inactive; MrgX1 antag: inactive; MrgX1 PAM: inactive; MrgX1 ag: inactive

How did CSCC[C@H](NC(=O)c1ccc(Cl)c(S(=O)(=O)N2CCCC2)c1)c1nc2ccccc2[nH]1 do in these assays?
PHOSPHO1 block: 98*; RGS4 act: inactive; RGS4 block: inactive; MrgX1 antag: inactive; MrgX1 PAM: inactive; MrgX1 ag: inactive

Results for COc1ccc(N2CC(C(=O)N3CCN(c4ccccc4)CC3)CC2=O)cc1 (stereo not drawn) ?
PHOSPHO1 block: 23; RGS4 act: inactive; RGS4 block: inactive; MrgX1 antag: inactive; MrgX1 PAM: inactive; MrgX1 ag: inactive

Results for Cc1onc(-c2ccccc2Cl)c1C(=O)Nc1ccc(-c2nnc3n2CCCCC3)cc1 ?
PHOSPHO1 block: 45; RGS4 act: inactive; RGS4 block: inactive; MrgX1 antag: inactive; MrgX1 PAM: inactive; MrgX1 ag: inactive

Results for COc1ccc2[nH]c(=S)[nH]c2c1 ?
PHOSPHO1 block: 92*; RGS4 act: inactive; RGS4 block: inactive; MrgX1 antag: inactive; MrgX1 PAM: inactive; MrgX1 ag: inactive

How did COc1ccccc1OC1OC2COC(c3ccco3)OC2C(O)C1NC(C)=O (stereo not drawn) do in these assays?
PHOSPHO1 block: 6; RGS4 act: inactive; RGS4 block: inactive; MrgX1 antag: inactive; MrgX1 PAM: inactive; MrgX1 ag: inactive

What do the screens show for `CCn1c(CCc2ccccc2)nnc1SCC(N)=O`?
RGS4 act: inactive; RGS4 block: inactive; MrgX1 antag: inactive; MrgX1 PAM: inactive; MrgX1 ag: inactive

How did O=C(CS(=O)(=O)Cc1ccccc1)NCc1ccccc1Cl do in these assays?
PHOSPHO1 block: 38; RGS4 act: inactive; RGS4 block: inactive; MrgX1 antag: inactive; MrgX1 PAM: inactive; MrgX1 ag: inactive

Assay outcomes as filed in PubChem.
